TAAR1 antag: human TAAR1 antagonism | Q96RJ0 | CHO RD-HGA16 TAAR1, Fluo-8 calcium fluorescence, antagonist | inhibition, % at 3 µM | 360,000 compounds, 1.5% hits;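 active means inhibition above a per-plate cutoff, the mean inhibition of test compounds on that plate plus 3 SD, cut at about 49% in these data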;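 further: 0% = DMSO plus EC80 beta-PEA response and 100% = DMSO alone without agonist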
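Test system: CHO RD-HGA16 cells bearing hTAAR1 | Reagent: β-PEA, EC80 | Compound dosing: 3 µM, single point | Schedule: Dye loading 75 min at 37 °C, then 30 min room temperature | Signal: Calcium fluorescence with Fluo-8 | Evaluation: Percent inhibition of PEA-evoked calcium signal, max/basal emission ratio | Control set: DMSO-only wells and EC80 β-PEA-stimulated wells | Repeats: Singlicate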
CHO parental Ca: counter-screen: ATP calcium response change in parental CHO cells | parental CHO-K1, ATP-induced calcium, Fluo-8 fluorescence | inhibition, % at 5.6 µM | 330,000 compounds, 0.63% hits | AID 463079;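 active means inhibition above that plate's mean sample inhibition plus 3 SD, cut at about 26% in these data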;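 further: 0% = ATP-challenged DMSO wells and 100% = DMSO wells without ATP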
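Measured by: calcium-sensitive Fluo-8 fluorescence / Test system: CHO parental line / Controls: ATP-challenged DMSO wells low, unchallenged DMSO wells high / Measure: % inhibition / Compound: single nominal dose of 5.6 µM per compound / Replicates: single well per compound, no replicates / Reagent: ATP as calcium-mobilizing challenge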
OX1R antag-1: OX1R (human) antagonism. O43613. OX1R-expressing cells, FRET antagonist read-out. inhibition, % at 6.6 µM. 330,000 compounds, 1.8% hits. AID 485270; in the data active means inhibition mostly above about 38%, no sharp cut-off; inactive means mostly below about 40%;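 further: 0% = agonist challenge alone and 100% = reference antagonist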
TAAR1 agonist: agonists of human TAAR1; 360,000 compounds, 0.99% hits; activation, % at 3 µM; CHO RD-HGA16 TAAR1, Fluo-8 calcium fluorescence; vehicle wells 0%, saturating PEA agonist 100%; Q96RJ0;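 active means activation above the mean activation of all test compounds in the run plus 3 SD, cut at about 38% in these data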
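Benchmarks: low control DMSO, high control PEA (EC100); System: CHO RD-HGA16 cells carrying human TAAR1 plus Gα16; Detection: Fluo-8 fluorescence, 5 s baseline then 140 s kinetic read; Schedule: 17-24 h plating, Fluo-8 75 min 37 °C, 30 min RT; Read-out basis: % activation from peak over basal fluorescence ratio, DMSO-to-PEA scaled.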
GPR7 antagonist: antagonists of human GPR7 (neuropeptides B/W receptor 1). P48145. 290,000 compounds, 1.1% hits. GPR7-expressing cells, fluorescence antagonist assay. inhibition, % at 4.4 µM; in the data active means inhibition above about 16%, passing the limit was not always enough;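 further: cells stimulated with the agonist NPW; 0% = agonist with vehicle and 100% = vehicle without agonist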
Target sequence (P48145 whole entry, looked up): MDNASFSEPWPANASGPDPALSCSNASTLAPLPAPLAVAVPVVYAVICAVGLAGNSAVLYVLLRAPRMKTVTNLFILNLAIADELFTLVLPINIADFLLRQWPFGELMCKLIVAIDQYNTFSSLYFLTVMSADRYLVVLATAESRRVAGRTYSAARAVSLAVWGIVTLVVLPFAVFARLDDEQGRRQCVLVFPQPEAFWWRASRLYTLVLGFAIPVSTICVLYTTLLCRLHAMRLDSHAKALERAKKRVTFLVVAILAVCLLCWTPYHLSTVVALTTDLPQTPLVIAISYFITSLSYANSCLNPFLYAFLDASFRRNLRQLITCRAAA
OX1R antag-2: antagonists of human orexin 1 receptor; O43613; CHO/OX1R cells, Fluo-8 calcium fluorescence, orexin A; inhibition, % at 5 µM; 330,000 compounds, 0.43% hits;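 active means inhibition above its plate's threshold, mean inhibition of all tested compounds on the plate plus 3 SD, cut at about 37% in these data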;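 further: 0% = orexin A challenge wells and 100% = SB-334867-A antagonist wells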
nonsel antag count: counter-screen for TAAR1 antagonists: nonselective antagonists. AID 651780. inhibition, % at 3 µM. shares compounds with TAAR1 antag. counterscreen cell line, calcium fluorescence, antagonist mode. 2,400 compounds, 77% hits; in the data active means inhibition above about 22%;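 further: CHO-Ga16 host cells stimulated with ATP at an EC80 level; 0% = agonist EC80 plus vehicle and 100% = vehicle without agonist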
TAAR1 ant conf: human TAAR1 antagonism, confirmed | shares compounds with TAAR1 antag | TAAR1-expressing cells, fluorescence antagonist read-out | inhibition, % at 3 µM | 2,400 compounds, 40% hits | AID 651785; in the data active means inhibition above about 49%;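 further: CHO-Ga16 host cells challenged with agonist PEA near its EC80; 0% = agonist at EC80 plus vehicle and 100% = vehicle with no agonist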
Ga16 ag counter: nonselective Ga16 agonist in TAAR1 antagonist counter-screen. Ga16-expressing cells, calcium fluorescence, agonist counterscreen. activation, % at 3 µM. 2,400 compounds, 18% hits. AID 651953. shares compounds with TAAR1 antag; in the data active means activation above about 12%;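 further: 0% = vehicle wells and 100% = saturating stimulus response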
TAAR1 ag counter: counter-screen for human TAAR1 antagonists: TAAR1 agonists | shares compounds with TAAR1 antag | hTAAR1 cell line, fluorescence activation, agonist mode | activation, % at 3 µM | 2,400 compounds, 2% hits | AID 651955; in the data active means activation above about 37%;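 further: CHO cells stably expressing TAAR1 with calcium dye readout; 0% = DMSO vehicle and 100% = full agonist response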
Numbers without * were called inactive; x = no result shown. Most compounds without a hit are left out; they make up all but 4.5% or so of the library.

SMILES	TAAR1 antag	CHO parental Ca	OX1R antag-1	TAAR1 agonist	GPR7 antagonist	OX1R antag-2	nonsel antag count	TAAR1 ant conf	Ga16 ag counter	TAAR1 ag counter
COc1cccc(NC(=O)N(C)C[C@H]2OCc3ccccc3-c3c(n(C)c4ccccc34)C(=O)N([C@H](C)CO)C[C@H]2C)c1	0	x	x	1	x	x	x	x	x	x
O=C(NCc1ccccn1)[C@@H]1CCCN1C(=O)[C@@H]1CCCN1	-2	x	x	3	x	x	x	x	x	x
COc1ccc(CCNC(=O)c2ccccc2NC(=O)C2=C(C)OCCS2)cc1OC	70*	-22	41	15	-14	-12	30*	51*	10	15
C[C@@H]1ON(C)[C@H]2C[C@H]3c4[nH]c5cccc(-c6ccc7c(c6)OCO7)c5c4CCN3C(=O)[C@@H]12	56*	x	x	9	x	x	23*	40	7	10
CC(C)(C)OC(=O)NCCCCCNC(=O)c1[nH]cnc1C(=O)Nc1ccccc1	57*	-15	10	13	x	-9	19	31	6	10
COc1cccc(-c2cccc3c4c([nH]c23)[C@@H]2C[C@H]3[C@@H](C(=O)N2CC4)[C@H](C)ON3C)c1	53*	x	x	6	x	x	22*	36	5	9
CC(C)(C)OC(=O)NCc1ccc(CNC(=O)c2[nH]cnc2C(=O)Nc2ccccc2F)cc1	71*	x	x	13	x	x	42*	46	11	13
OC(c1ccc(F)c(F)c1)c1nc(-c2ccc3ccccc3c2)cs1 (stereo not drawn)	55*	x	x	23	x	x	32*	37	13*	14
CCn1c(=O)c(C)nn2c3ccccc3nc12	-9	-4	24	9	7	6	x	x	x	x
COc1ccc(/C=N/NC(=O)c2ccc(COc3cccc4cccnc34)cc2)cc1OC	54*	-23	50	10	-11	-27	27*	44	6	3
CCOc1cc(N2CCOCC2)c(OCC)cc1NC(=O)CSc1nnc(N)s1	100*	-16	9	-2	x	-22	7	-4	4	4
Cc1ccc(Nc2nc(-c3cccnc3)nc3ccccc23)cc1	56*	-32	12	-1	-6	-6	17	27	3	-1
COc1cccc(Sc2nc(-c3ccccc3)ncc2S(C)(=O)=O)c1	-13	-32	8	3	-31	-36	x	x	x	x
O=C(CNC(=O)c1ccco1)NCC(=O)OCc1c(F)cccc1Cl	6	-9	2	0	-15	-6	x	x	x	x
COc1ccc2[nH]c(=O)c(CN(c3ccccc3OC)S(=O)(=O)c3ccccc3)cc2c1	74*	-15	8	10	-4	-34	33*	49*	9	9
COc1ccc(CN(CCC(c2ccccc2)c2ccco2)C(=O)c2ccco2)cc1 (stereo not drawn)	48	-23	10	4	6	-38	x	x	x	x
Cn1c(-c2ccc3c(c2)OCO3)cnc1NCc1ccccc1	1	-24	6	14	13	-4	x	x	x	x
C/C(=N\OCC(=O)OCC(=O)NCc1ccccc1)c1ccc2c(c1)OCO2	-13	-7	9	0	x	-10	x	x	x	x
CC(C)(C)OC(=O)N1C[C@@]23C[C@H](c4cccc(F)c4)[C@@H](C[C@@H]2S1(=O)=O)O3	6	x	x	2	x	x	x	x	x	x
CCc1c(C#N)c(SCCC(=O)Nc2ccc(F)cc2)nc2c1C(=O)CC(C)(C)C2	74*	0	17	21	-9	16	33*	72*	9	11
CC1CC(=O)C(C(C2=C(O)CC(C)CC2=O)c2ccccc2)=C(O)C1 (stereo not drawn)	-5	x	x	-1	x	x	x	x	x	x
COc1ccc(C(=O)NCCc2c[nH]c3ccccc23)cc1OC	13	1	31	3	10	-1	x	x	x	x
OCc1cn(-c2ccccc2)nc1-c1ccc(-c2nn(-c3ccccc3)cc2CO)cc1	54*	-10	4	21	-8	-10	41*	61*	12*	12
COc1ccc(S(=O)(=O)N(Cc2cccnc2)Cc2cc3ccccc3[nH]c2=O)cc1	51*	-27	9	11	-2	-25	15	25	6	4
CCOc1ccc(S(=O)(=O)N(C)CC(=O)NCc2ccco2)cc1	-16	-6	14	3	-7	-13	x	x	x	x
Cn1c2ccccc2c(=O)c2ccc(C#Cc3ccc(N)cc3)cc21	38	0	31	4	-4	0	x	x	x	x
OC(c1cccc(Cl)c1)c1nc(-c2cc3ccccc3o2)cs1 (stereo not drawn)	61*	x	x	24	x	x	36*	49*	7	12
O=C1CCCN1C(=O)CSc1ccc2ccccc2n1	-5	-12	8	8	x	-24	x	x	x	x

Source: PubChem (The Scripps Research Institute Molecular Screening Center)
